High-throughput results from PubChem BioAssay.
The list is not random: actives were taken first. Their share in the collection is about 1.9%.
Rpn11 inh: inhibitors of human proteasome Rpn11; human 26S proteasome, Ub4-pepOG fluorescence polarization; 20S core pre-blocked with epoxomicin; inhibition, % at 20 µM; actives 0.59% (n = 360,000);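 active means inhibition at 20 µM, scaled to each plate's controls, above about 33%, limit read from the data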
NadD block: NadD (S. aureus) enzyme inhibition; purified NadD enzyme, colorimetric absorbance read-out; AID 602399; actives 0.78% (n = 360,000); inhibition, % at 20 µM; in the data active means inhibition above about 26%
Xi reactivation: activators of X-chromosome reactivation in mouse fibroblasts | activation, % at 7.58 µM | actives 0.055% (n = 360,000) | XiGFP mouse fibroblasts, % GFP-positive cells imaging, 3 d; cells co-treated with 5-aza-dC sensitizer; scaled so ellipticine positive control = 100%;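 active means mean normalized replicate activation at least 10% and every replicate at or above 10%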
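System: XiGFP fibroblasts, SV40-immortalized. Medium: DMEM plus 5-aza-dC sensitizer. Doses: single point. Timing: 3 d treatment, 15 min room-temperature fixation. Control set: ellipticine 6 µM.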
Rin1-Abl PPI inh: inhibitors of human Rin1-Abl protein interaction | inhibition, % at 7.35 µM | actives 0.4% (n = 360,000) | P00519+Q13671 | AID 588664 | TR-FRET Rin1/Abl binding, biochemical; in the data active means inhibition above about 5%, passing the limit was not always enough
Target sequence (P00519 whole entry, looked up): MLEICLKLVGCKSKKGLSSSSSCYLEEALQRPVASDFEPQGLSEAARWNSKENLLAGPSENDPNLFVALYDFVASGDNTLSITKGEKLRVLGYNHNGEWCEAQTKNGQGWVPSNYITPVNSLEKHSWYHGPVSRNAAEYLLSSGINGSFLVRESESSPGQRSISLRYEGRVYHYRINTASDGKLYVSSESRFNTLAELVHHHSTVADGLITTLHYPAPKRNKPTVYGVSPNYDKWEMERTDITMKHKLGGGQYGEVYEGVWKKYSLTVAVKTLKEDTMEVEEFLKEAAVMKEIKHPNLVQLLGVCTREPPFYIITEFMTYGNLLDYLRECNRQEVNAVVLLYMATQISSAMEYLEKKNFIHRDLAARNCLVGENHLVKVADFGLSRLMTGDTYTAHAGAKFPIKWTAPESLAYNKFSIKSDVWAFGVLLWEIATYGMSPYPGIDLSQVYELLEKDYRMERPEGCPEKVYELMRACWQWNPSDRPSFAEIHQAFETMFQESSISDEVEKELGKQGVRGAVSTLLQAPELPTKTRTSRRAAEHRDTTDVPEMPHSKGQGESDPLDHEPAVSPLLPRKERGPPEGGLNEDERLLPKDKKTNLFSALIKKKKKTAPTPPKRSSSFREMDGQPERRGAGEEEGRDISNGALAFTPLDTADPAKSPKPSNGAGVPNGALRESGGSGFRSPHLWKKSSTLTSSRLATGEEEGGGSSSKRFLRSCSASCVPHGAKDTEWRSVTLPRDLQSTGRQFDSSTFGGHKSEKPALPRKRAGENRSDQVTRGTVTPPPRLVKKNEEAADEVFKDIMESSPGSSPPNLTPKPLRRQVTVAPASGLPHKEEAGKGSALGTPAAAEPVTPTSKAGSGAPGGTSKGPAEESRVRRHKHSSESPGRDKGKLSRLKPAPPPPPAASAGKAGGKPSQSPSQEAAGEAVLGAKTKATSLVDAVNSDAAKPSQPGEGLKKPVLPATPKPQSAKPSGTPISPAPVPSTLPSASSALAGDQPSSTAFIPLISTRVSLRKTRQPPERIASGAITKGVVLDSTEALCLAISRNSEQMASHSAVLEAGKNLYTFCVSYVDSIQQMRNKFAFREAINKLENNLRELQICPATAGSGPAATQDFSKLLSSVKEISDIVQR
Target sequence (Q13671 whole entry, looked up): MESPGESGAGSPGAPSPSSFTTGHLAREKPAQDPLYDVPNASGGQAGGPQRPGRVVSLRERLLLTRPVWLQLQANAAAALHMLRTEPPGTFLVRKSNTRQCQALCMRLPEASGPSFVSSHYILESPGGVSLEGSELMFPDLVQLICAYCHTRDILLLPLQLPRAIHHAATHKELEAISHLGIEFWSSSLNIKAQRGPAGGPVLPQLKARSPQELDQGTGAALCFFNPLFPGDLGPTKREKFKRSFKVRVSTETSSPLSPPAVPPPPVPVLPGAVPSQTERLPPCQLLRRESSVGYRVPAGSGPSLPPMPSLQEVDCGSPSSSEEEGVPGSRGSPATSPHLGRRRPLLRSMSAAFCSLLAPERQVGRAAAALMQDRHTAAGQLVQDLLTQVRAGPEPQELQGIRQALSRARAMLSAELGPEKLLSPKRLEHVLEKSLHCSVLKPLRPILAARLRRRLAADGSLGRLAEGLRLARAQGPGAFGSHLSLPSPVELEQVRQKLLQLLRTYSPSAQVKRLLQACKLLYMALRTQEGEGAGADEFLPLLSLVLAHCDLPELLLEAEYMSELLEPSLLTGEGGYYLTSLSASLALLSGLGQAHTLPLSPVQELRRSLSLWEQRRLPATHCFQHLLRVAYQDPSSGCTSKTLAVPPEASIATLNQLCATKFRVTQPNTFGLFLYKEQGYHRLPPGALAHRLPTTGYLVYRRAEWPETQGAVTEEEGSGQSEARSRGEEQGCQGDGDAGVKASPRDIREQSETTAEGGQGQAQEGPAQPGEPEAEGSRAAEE
ABHD5-PLIN5 inh: ABHD5-PLIN5 protein interaction inhibition. Q00G26+Q8WTS1. Split G. princeps luciferase complementation, luminescence, 4 h. inhibition, % at 4 µM. actives 0.78% (n = 360,000). AID 602281;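 active means inhibition above the mean inhibition across every tested compound plus 3 SD, cut at about 22% in these data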
Rpn11 inh conf: confirmation of human proteasome Rpn11 inhibitors; shares compounds with Rpn11 inh; purified human 26S proteasome, Ub4-pepOG fluorescence polarization; proteasome pretreated with epoxomicin; inhibition, % at 20 µM; actives 29% (n = 1,900)
MMP-2 inh: counter-screen for RPN11 inhibitors: inhibition of human MMP-2 | inhibition, % at 20 µM | actives 4% (n = 1,900) | AID 602330 | recombinant MMP-2, FRET peptide cleavage fluorescence | shares compounds with Rpn11 inh;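 further: human MMP-2 activated beforehand with APMA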
Thrombin inh: counter-screen for RPN11 inhibitors: inhibition of bovine thrombin; shares compounds with Rpn11 inh; bovine thrombin cleavage of Ub4-pepOG, fluorescence polarization; inhibition, % at 20 µM; actives 13% (n = 1,900);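 active means mean inhibition at least 40% at 20 µM, or signal 3 deviations below plate average, so some actives read negative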
Numbers stand for hits; . = inactive; / = no result given; + = active, no number. Unless noted, no stated cut-off is given here; in the data, active means inhibition above about 40%; inactive means the rest.

SMILES	Rpn11 inh	NadD block	Xi reactivation	Rin1-Abl PPI inh	ABHD5-PLIN5 inh	Rpn11 inh conf	MMP-2 inh	Thrombin inh
COc1ccc2c3c([nH]c2c1)[C@H](CO)N(Cc1ccccc1F)CC31CCN(CC2CC2)CC1	/	/	.	/	/	/	/	/
CCN(CC)S(=O)(=O)c1cc(C(=O)N=c2sccn2C)ccc1OC	.	.	.	.	.	/	/	/
NC(=O)c1csc(C2OC(CO)C(O)C2O)n1 (stereo not drawn)	/	.	.	/	.	/	/	/
COCC(C)NC(=O)CCSc1nc(-c2ccc(OC)cc2)cc(C(F)(F)F)n1 (stereo not drawn)	86	.	/	.	.	.	.	.
COc1ccc(-c2ccc3c(c2)[C@H]2[C@H](CCN2S(=O)(=O)c2ccc(OC)cc2)[C@H](CO)N3)cc1	/	/	.	/	/	/	/	/
CCOC(=O)c1c(NC(=O)c2cc(-c3ccc(O)cc3)on2)sc(C(C)=O)c1C	171	.	.	.	.	.	.	.
CC1=C(C(=O)c2ccccc2)C(c2ccc(O)cc2)NC(=S)N1 (stereo not drawn)	.	.	.	.	.	/	/	/
CCOc1ccc(C(=O)N2CCCCCC2)cc1	.	.	/	.	.	/	/	/
O=C(O)CSc1ncnc2nc[nH]c12	168	.	/	.	.	.	.	.
CSc1nc(N)nc(SCC(=O)CC(=O)OC(C)C)c1C#N	78	.	/	.	.	.	.	.
O=c1c(Cl)c(N/N=C/c2ccc(Br)cc2)cnn1-c1ccccc1	96	.	/	.	.	47	.	.
Cn1ccc2cc3c(cc21)CCN3C(=O)Nc1cccnc1	91	31	.	.	.	.	.	.
COc1cc(OC)c(OC)cc1/C=C/c1cc(C(F)(F)F)[nH]c(=O)n1	65	.	.	.	.	.	.	.
CN(C)C(=O)c1cc2c(c(-c3cccc(C4=CCCCC4)c3)n1)[C@H](CCO)N([S@@](=O)C(C)(C)C)C2	/	/	.	/	/	/	/	/
Cc1ccc(Nc2nc(-c3ccc(C)cc3)c(CC(=O)O)s2)cc1	76	.	.	.	.	.	.	.
CCCNC(=O)N1CC2(CN(C)C2)c2c([nH]c3cc(OC)ccc23)[C@@H]1CO	/	/	.	/	/	/	/	/
CCCC(=O)Nc1ccc2c(c1)OC[C@@H](C)N(Cc1cncnc1)C[C@@H](C)[C@H](OC)CN(C)C2=O	/	/	.	/	/	/	/	/
COc1ccc(N(CC(=O)NCc2ccccc2OC)S(=O)(=O)c2ccccc2[N+](=O)[O-])c(OC)c1	.	.	.	.	.	/	/	/
Cc1ccc(Oc2cc([N+](=O)[O-])cc3c2C(=O)Nc2ccccc2O3)cc1	49	.	.	.	.	51	.	63
O=C(CSc1ncccc1C(=O)O)c1cccc(C(F)(F)F)c1	120.9	.	.	.	.	.	.	.
C[C@H]1CN([C@@H](C)CO)C(=O)c2cc(NS(=O)(=O)c3cccs3)ccc2O[C@@H]1CN(C)Cc1ccc(Cl)c(Cl)c1	/	/	.	/	/	/	/	/
O=C1OC(c2ccccc2)=N/C1=C\C=C\c1ccccc1[N+](=O)[O-]	.	.	.	.	.	/	/	/
COc1ccc2cc(/C=C3\SC(=S)NC3=O)c(N3CCOCC3)nc2c1	55	.	.	.	.	48	.	+
CCC(=O)NC1=C(NC(C)c2ccccc2)C(=O)c2ccccc2C1=O (stereo not drawn)	.	.	/	.	.	/	/	/
COc1cc(/C=C2\SC(=O)N(CC(=O)Nc3ccc(C)cc3)C2=O)cc(Cl)c1OCC(=O)O	87.2	.	.	.	.	.	.	.
SMILES	Rpn11 inh	NadD block	Xi reactivation	Rin1-Abl PPI inh	ABHD5-PLIN5 inh	Rpn11 inh conf	MMP-2 inh	Thrombin inh
CC(C)N(C(=O)C[n+]1ccc(/C=N/O)cc1)C(C)C	44	.	.	.	.	.	.	.
Cc1ccc(-c2nn(CC(=O)NCc3cc(-c4nn(C)c(=O)c5ccccc45)ccc3C)c(=O)c3ccccc23)cc1	80	.	/	.	.	.	.	.
Cc1ccc(S(=O)(=O)/N=C/N(C)C)cc1	.	.	/	.	.	/	/	/
COc1cccc(N2CCN(Cc3nc4scc(-c5ccccc5)c4c(=O)[nH]3)CC2)c1	53	.	.	.	.	.	.	.
Cc1[nH]c2ccc(C(=O)O)cc2c1C	.	.	/	.	.	/	/	/
O=C(NC(=S)Nc1ccc2oc(=O)ccc2c1)c1cc2ccccc2o1	42	.	.	.	.	.	.	.
COc1cccc(-c2csc(N3CCN(C(=S)Nc4cccc(Cl)c4)CC3)n2)c1	35.4	.	/	.	.	.	.	.
CS(=O)(=O)N1[C@@H]2c3ccc(-c4ccc(F)cc4)c(=O)n3C[C@@H]2[C@@H](CO)[C@@H]1C(=O)O	/	/	.	/	/	/	/	/
Cc1ccc(C(C2=C(O)CC(C)(C)CC2=O)C2C(=O)CC(C)(C)CC2=O)s1 (stereo not drawn)	.	.	/	.	.	/	/	/
O=C(O)CCCN1C(=O)/C(=C\c2ccc(-c3nc4ccccc4s3)o2)SC1=S	159	.	.	.	.	70	.	.
c1ccc(C[n+]2csc3ccccc32)cc1	.	.	/	.	.	/	/	/
COC(=O)c1ccccc1NC(=O)CN1CCN(Cc2ccccc2)CC1	37	.	.	.	.	.	.	.
COc1ccc(F)c(CN2CCC(n3nccc3NC(=O)CCCc3ccccc3)CC2)c1	35.2	.	.	.	.	.	.	.
CCN1CC(O)=C(c2nc3ccccc3s2)C1=N	99	.	/	.	.	.	.	.
CC1=NN(C(=S)Nc2ccccc2)C(c2ccccc2)C1 (stereo not drawn)	.	.	.	.	.	/	/	/
CCOC(=O)c1sc2nc(CN3CCN(c4cccc(C(F)(F)F)c4)CC3)[nH]c(=O)c2c1C	49	.	.	.	.	.	.	.
COC(=O)c1c(-c2cccnc2)csc1NC(=O)c1ccc2c(c1)OCO2	52	.	.	.	.	52	.	.
COc1ccc2c(c1)CCC1C2=NN(/C(C)=C/C(C)=O)C1c1cccc(F)c1 (stereo not drawn)	80	.	.	.	.	.	.	.
COc1ccc(NS(=O)(=O)c2ccc(C)c(NC(=O)CN3C(=O)NC4(CCCC4)C3=O)c2)cc1	83	.	.	.	.	76	.	.
CCCC#Cc1cnc2c(c1)C(=O)N([C@H](C)CO)C[C@H](C)[C@H](CN(C)C(=O)CN1CCOCC1)O2	/	/	.	/	/	/	/	/
COc1ccc2c3c(n(C)c2c1)[C@H](CO)N(Cc1ccccc1OC)CC31CN(C(=O)C2CC2)C1	/	/	.	/	/	/	/	/
C[C@@H]1CN([C@H](C)CO)C(=O)Cc2cc(NC(=O)Nc3ccc(C(F)(F)F)cc3)ccc2O[C@@H]1CN(C)C(=O)NC1CCCCC1	/	/	.	/	/	/	/	/
COc1ccc(S(=O)(=O)N(C)C[C@@H]2OCCCC[C@@H](C)Oc3ccc(NC(=O)Nc4cccc5ccccc45)cc3C(=O)N([C@@H](C)CO)C[C@H]2C)cc1	/	/	.	/	/	/	/	/
O=S(=O)(Nc1nc2ccccc2nc1Nc1ccc2c(c1)OCO2)c1ccc(F)cc1	38	.	.	.	.	.	.	.
O=C(C[C@H]1C=C[C@H](NC(=O)C2CCOCC2)[C@@H](CO)O1)NCc1ccccc1Cl	/	/	.	/	/	/	/	/
